# Measurements reported in ChEMBL document CHEMBL4689842, “EUbOPEN Chemogenomics Library wave 1” (2021).
# Tested on: U2OS
# Assay: Multiplex assay against U2OS
# Type: toxicity, cell-based
# Details: human
# Procedure, shortened: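 Per cents of healthy-nucleus cells form the tubulin, mitochondrial-mass and membrane-permeability phenotype values. Live cells were stained at seeding with Hoechst33342, BioTracker Green Microtubule Cytoskeleton Dye, MitoTracker Red and Annexin V Alexa Fluor 680. After compound addition they were imaged on a CQ1 microscope at 37°C and 5% CO2, and CellPathfinder machine-learning gating split them into Hoechst high-intensity objects or normal cells, normal cells into healthy, pyknosed or fragmented nuclei, and pyknosed cells into mitotic or apoptotic.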
# [1] = 12 h, 1 µM, compound concentration 1 uM, replicate 1
# [2] = 12 h, 1 µM, compound concentration 1 uM, replicate 2
# [3] = 12 h, 10 µM, compound concentration 10 uM, replicate 1
# [4] = 12 h, 10 µM, compound concentration 10 uM, replicate 2
# [5] = 24 h, 1 µM, compound concentration 1 uM, replicate 1
# [6] = 24 h, 1 µM, compound concentration 1 uM, replicate 2
# [7] = 24 h, 10 µM, compound concentration 10 uM, replicate 1
# [8] = 24 h, 10 µM, compound concentration 10 uM, replicate 2
# [9] = 48 h, 1 µM, compound concentration 1 uM, replicate 1
# [10] = 48 h, 1 µM, compound concentration 1 uM, replicate 2
# [11] = 48 h, 10 µM, compound concentration 10 uM, replicate 1
# [12] = 48 h, 10 µM, compound concentration 10 uM, replicate 2
smiles,measurement,setting,value
O=C1NCN(c2ccccc2)C12CCN(CCCOc1ccc(F)cc1)CC2 [SPIRAMIDE],Population Apoptotic (%),[1],22%
same,Population Fragmented Nuclei (%),[1],16%
same,Population Healthy Nuclei (%),[1],77%
same,Population Hoechst High Intensity Objects (%),[1],6%
same,Population Membrane Permeable-Phenotype (%),[1],1%
same,Population Mitochondria Different-Phenotype (%),[1],9%
same,Population Mitotic Cells (%),[1],77%
same,Population Normal (%),[1],93%
same,Population Pyknosed Nuclei (%),[1],6%
same,Population Tubulin-Different-Phenotype (%),[1],10%
same,Total Cell Count,[1],210
same,Population Apoptotic (%),[2],0%
same,Population Fragmented Nuclei (%),[2],10%
same,Population Healthy Nuclei (%),[2],88%
same,Population Hoechst High Intensity Objects (%),[2],7%
same,Population Membrane Permeable-Phenotype (%),[2],0%
same,Population Mitochondria Different-Phenotype (%),[2],10%
same,Population Mitotic Cells (%),[2],100%
same,Population Normal (%),[2],92%
same,Population Pyknosed Nuclei (%),[2],1%
same,Population Tubulin-Different-Phenotype (%),[2],6%
same,Total Cell Count,[2],74
same,Population Apoptotic (%),[3],36%
same,Population Fragmented Nuclei (%),[3],16%
same,Population Healthy Nuclei (%),[3],51%
same,Population Hoechst High Intensity Objects (%),[3],10%
same,Population Membrane Permeable-Phenotype (%),[3],4%
same,Population Mitochondria Different-Phenotype (%),[3],74%
same,Population Mitotic Cells (%),[3],63%
same,Population Normal (%),[3],90%
same,Population Pyknosed Nuclei (%),[3],31%
same,Population Tubulin-Different-Phenotype (%),[3],50%
same,Total Cell Count,[3],145
same,Population Apoptotic (%),[4],50%
same,Population Fragmented Nuclei (%),[4],3%
same,Population Healthy Nuclei (%),[4],88%
same,Population Hoechst High Intensity Objects (%),[4],8%
same,Population Membrane Permeable-Phenotype (%),[4],2%
same,Population Mitochondria Different-Phenotype (%),[4],27%
same,Population Mitotic Cells (%),[4],50%
same,Population Normal (%),[4],91%
same,Population Pyknosed Nuclei (%),[4],7%
same,Population Tubulin-Different-Phenotype (%),[4],12%
same,Total Cell Count,[4],91
same,Population Apoptotic (%),[5],27%
same,Population Fragmented Nuclei (%),[5],8%
same,Population Healthy Nuclei (%),[5],80%
same,Population Hoechst High Intensity Objects (%),[5],7%
same,Population Membrane Permeable-Phenotype (%),[5],0%
same,Population Mitochondria Different-Phenotype (%),[5],5%
same,Population Mitotic Cells (%),[5],72%
same,Population Normal (%),[5],92%
same,Population Pyknosed Nuclei (%),[5],11%
same,Total Cell Count,[5],229
same,Population Apoptotic (%),[6],0%
same,Population Fragmented Nuclei (%),[6],7%
same,Population Healthy Nuclei (%),[6],89%
same,Population Hoechst High Intensity Objects (%),[6],6%
same,Population Membrane Permeable-Phenotype (%),[6],2%
same,Population Mitochondria Different-Phenotype (%),[6],7%
same,Population Mitotic Cells (%),[6],100%
same,Population Normal (%),[6],93%
same,Population Pyknosed Nuclei (%),[6],3%
same,Population Tubulin-Different-Phenotype (%),[6],7%
same,Total Cell Count,[6],76
same,Population Apoptotic (%),[7],41%
same,Population Fragmented Nuclei (%),[7],18%
same,Population Healthy Nuclei (%),[7],32%
same,Population Hoechst High Intensity Objects (%),[7],8%
same,Population Membrane Permeable-Phenotype (%),[7],10%
same,Population Mitochondria Different-Phenotype (%),[7],71%
same,Population Mitotic Cells (%),[7],58%
same,Population Normal (%),[7],91%
same,Population Pyknosed Nuclei (%),[7],48%
same,Population Tubulin-Different-Phenotype (%),[7],31%
same,Total Cell Count,[7],173
same,Population Apoptotic (%),[8],27%
same,Population Fragmented Nuclei (%),[8],3%
same,Population Healthy Nuclei (%),[8],78%
same,Population Hoechst High Intensity Objects (%),[8],6%
same,Population Membrane Permeable-Phenotype (%),[8],2%
same,Population Mitochondria Different-Phenotype (%),[8],21%
same,Population Mitotic Cells (%),[8],72%
same,Population Normal (%),[8],93%
same,Population Pyknosed Nuclei (%),[8],18%
same,Population Tubulin-Different-Phenotype (%),[8],10%
same,Total Cell Count,[8],118
same,Population Apoptotic (%),[9],25%
same,Population Fragmented Nuclei (%),[9],9%
same,Population Healthy Nuclei (%),[9],85%
same,Population Hoechst High Intensity Objects (%),[9],4%
same,Population Membrane Permeable-Phenotype (%),[9],1%
same,Population Mitochondria Different-Phenotype (%),[9],12%
same,Population Mitotic Cells (%),[9],75%
same,Population Normal (%),[9],95%
same,Population Pyknosed Nuclei (%),[9],4%
same,Population Tubulin-Different-Phenotype (%),[9],8%
same,Total Cell Count,[9],288
same,Population Apoptotic (%),[10],16%
same,Population Fragmented Nuclei (%),[10],8%
same,Population Healthy Nuclei (%),[10],84%
same,Population Hoechst High Intensity Objects (%),[10],1%
same,Population Membrane Permeable-Phenotype (%),[10],0%
same,Population Mitochondria Different-Phenotype (%),[10],10%
same,Population Mitotic Cells (%),[10],83%
same,Population Normal (%),[10],98%
same,Population Pyknosed Nuclei (%),[10],6%
same,Population Tubulin-Different-Phenotype (%),[10],9%
same,Total Cell Count,[10],106
same,Population Apoptotic (%),[11],67%
same,Population Fragmented Nuclei (%),[11],32%
same,Population Healthy Nuclei (%),[11],21%
same,Population Hoechst High Intensity Objects (%),[11],12%
same,Population Membrane Permeable-Phenotype (%),[11],12%
same,Population Mitochondria Different-Phenotype (%),[11],58%
same,Population Mitotic Cells (%),[11],32%
same,Population Normal (%),[11],87%
same,Population Pyknosed Nuclei (%),[11],45%
same,Population Tubulin-Different-Phenotype (%),[11],28%
same,Total Cell Count,[11],265
same,Population Apoptotic (%),[12],16%
same,Population Fragmented Nuclei (%),[12],13%
same,Population Healthy Nuclei (%),[12],78%
same,Population Hoechst High Intensity Objects (%),[12],9%
same,Population Membrane Permeable-Phenotype (%),[12],11%
same,Population Mitochondria Different-Phenotype (%),[12],16%
same,Population Mitotic Cells (%),[12],83%
same,Population Normal (%),[12],90%
same,Population Pyknosed Nuclei (%),[12],7%
same,Population Tubulin-Different-Phenotype (%),[12],18%
same,Total Cell Count,[12],182
